What was measured:
[1] = test system: UO-31; experiment: Cytotoxicity against human UO31 cells assessed as cell growth at 10 uM after 48 hrs by SRB assay relative to control; type: functional; conditions: UO-31, 48 h, read-out: Activity
Summary of the method: (§1)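 Single-dose NCI screen: compound at 10⁻⁵ M added to tumor cell cultures and incubated for 48 h. The SRB protein-binding dye end point was read spectrophotometrically. Results are percent growth of treated cells relative to untreated controls.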

[2] = Selectivity index, ratio of CC50 for MDCK cells to EC50 for Influenza A virus (A/duck/Minnesota/1525/1981(H5N1)); type: toxicity, cell-based; conditions: dog, read-out: Ratio CC50/EC50
[3] = Selectivity index, ratio of CC50 for MDCK cells to EC50 for Influenza A virus (A/Perth/16/2009(H3N2)); type: toxicity, cell-based; conditions: dog, read-out: Ratio CC50/EC50
[4] = test system: Influenza B virus; experiment: Antiviral activity against Influenza B virus (B/Florida/4/2006) infected in MDCK cells assessed as inhibition of virus-induced cytopathic effect by cell-based neutral red uptake assay; type: functional; conditions: B/Florida/4/2006, MDCK
[5] = Antiviral activity against SARS coronavirus Urbani infected in MDCK cells assessed as inhibition of virus-induced cytopathic effect by cell-based neutral red uptake assay; type: functional; conditions: Severe acute respiratory syndrome-related coronavirus
[6] = test system: Influenza A virus; experiment: Antiviral activity against Influenza A virus (A/California/07/2009(H1N1)) infected in MDCK cells assessed as inhibition of virus-induced cytopathic effect by cell-based neutral red uptake assay; type: functional, organism-based
[7] = Selectivity index, ratio of CC50 for MDCK cells to EC50 for Influenza A virus (A/California/07/2009(H1N1)); type: toxicity, cell-based; conditions: dog, read-out: Ratio CC50/EC50
[8] = test system: Influenza A virus; experiment: Antiviral activity against Influenza A virus (A/duck/Minnesota/1525/1981(H5N1)) infected in MDCK cells assessed as inhibition of virus-induced cytopathic effect by cell-based neutral red uptake assay; type: functional, organism-based
[9] = test system: MDCK; experiment: (§2) Cytotoxicity against MDCK cells; type: cell-based, Canis lupus familiaris; conditions: dog, mdck
Summary of the method: (§3)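 Cytotoxicity was measured in uninfected wells run alongside the antiviral plates, across eight half-log dilutions in MEM. Cells were stained with neutral red, and the extracted dye was read at 540 nm. CC₅₀, the concentration giving 50% cytotoxicity, was obtained by regression, and values are reported in μM.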

[10] = test system: Influenza A virus; experiment: Antiviral activity against Influenza A virus (A/Perth/16/2009(H3N2)) infected in MDCK cells assessed as inhibition of virus-induced cytopathic effect by cell-based neutral red uptake assay; type: functional, organism-based
[11] = Selectivity index, ratio of CC50 for MDCK cells to EC50 for Influenza B virus (B/Florida/4/2006); type: toxicity, cell-based; conditions: dog, read-out: Ratio CC50/EC50
[12] = test system: Trypanosoma cruzi; experiment: Antitrypanosomal activity against […] form of Trypanosoma cruzi Y infected in monkey […] cells assessed as parasite growth inhibition after 15 hrs by trypan blue staining-based hemocytometric analysis; type: functional, organism-based
[13] = as §2; type: cell-based, Canis lupus familiaris; conditions: dog, MDCK cells; summary of the method: as §3
[14] = test system: Trypanosoma brucei brucei; experiment: Antitrypanosomal activity against bloodstream form of Trypanosoma brucei brucei 90-13 assessed as parasite growth inhibition after 72 hrs by resazurin-based fluorescence assay; type: functional, organism-based; conditions: 90-13, 72 h
Summary of the method: (§4)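 Bloodstream forms of strain 90-13 or Feo were grown in HMI9 with 10% FCS at 37 °C under 5% CO₂. Log-phase parasites were seeded at 10⁵ cells/ml and exposed for 72 h to 10–0.625 μg/ml drug from DMSO stocks, with DMSO as control. Resazurin was added at 45 μM final, and fluorescence was read 4 h later. IC₅₀ was taken from the dose–response curve as the mean of three independent experiments.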

[15] = test system: Trypanosoma brucei gambiense; experiment: Antitrypanosomal activity against bloodstream form of Trypanosoma brucei gambiense Feo assessed as parasite growth inhibition after 72 hrs by resazurin-based fluorescence assay; type: functional, organism-based; summary of the method: as §4
[16] = test system: CCRF-CEM; experiment: Cytotoxicity against human CCRF-CEM cells assessed as cell growth at 10 uM after 48 hrs by SRB assay relative to control; type: functional; conditions: read-out: Activity
Summary of the method: (§5)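 This was the NCI primary screen, with compound added once at 10⁻⁵ M and cultures incubated for 48 h. The endpoint was sulforhodamine B protein staining. Results are expressed as percent growth of treated cells relative to untreated control cells.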

[17] = test system: HOP-92; experiment: Cytotoxicity against human HOP92 cells assessed as cell growth at 10 uM after 48 hrs by SRB assay relative to control; type: functional; conditions: HOP-92, 48 h, read-out: Activity; summary of the method: as §5
[18] = test system: K562; experiment: Cytotoxicity against human K562 cells assessed as cell growth at 10 uM after 48 hrs by SRB assay relative to control; type: functional; conditions: K562, 48 h, read-out: Activity; summary of the method: as §5
[19] = test system: T47D; experiment: Cytotoxicity against human T47D cells assessed as cell growth at 10 uM after 48 hrs by SRB assay relative to control; type: functional; conditions: read-out: Activity; summary of the method: as §1
[20] = Selectivity index, ratio of CC50 for MDCK cells to EC50 for SARS coronavirus Urbani; type: toxicity, cell-based; conditions: dog, read-out: Ratio CC50/EC50

SMILES	selectivity ratio [2]	EC50 [4] [µM]	EC50 [5] [µM]	EC50 [6] [µM]	selectivity ratio [7]	EC50 [8] [µM]	CC50 [9] [µM]	EC50 [10] [µM]	selectivity ratio [11]	other results
COc1ccc(C2CC(c3ccc4ccccc4c3)=NN2C2SC(=O)N(CN3CCN(C(C)=O)CC3)C2=O)cc1 (configuration not stated)	–	–	–	–	–	–	–	–	–	growth at 10 µM [1]: 82.2%
COc1ccc(C2CC(c3ccc4ccccc4c3)=NN2C2SC(=O)N(CC(=O)Nc3ccc(C)cc3)C2=O)cc1 (configuration not stated)	> 16.3	79.7	> 313	142	1.6	21.8	> 74.4	53.1	2.1	selectivity ratio [3]: 1.4; growth at 10 µM [1]: 76.6%
CCC1SC(N/N=C\CSc2ccccc2)=NC1=O (configuration not stated)	–	–	–	–	–	–	–	–	–	IC50 [12]: 0.3 µM
NC(=O)c1ncn([C@@H]2O[C@H](CO)[C@@H](O)[C@H]2O)n1 [RIBAVIRIN]	–	–	–	23.8	–	18.4	–	18.4	–	CC50 [13]: > 324 µM
COc1ccc(NC(=O)CN2C(=O)SC(N3N=C(c4ccc5ccccc5c4)CC3c3ccc(Cl)cc3)C2=O)cc1 (configuration not stated)	1.5	95.7	> 342	120	1.5	179	> 25.6	18.8	1.4	IC50 [14]: 11.3 µM; selectivity ratio [3]: 1.3; IC50 [15]: 6.1 µM
COc1ccc(C2CC(c3ccc4ccccc4c3)=NN2C2SC(=O)NC2=O)cc1 (configuration not stated)	1.6	4.55	> 23.5	9.82	1.1	7.9	6.23	4.31	1.8	IC50 [14]: 13.9 µM; selectivity ratio [3]: 1.4; growth at 10 µM [1]: 77.5%; IC50 [15]: 6.66 µM
N=C(N)c1ccc(OCCCCCOc2ccc(C(=N)N)cc2)cc1 [PENTAMIDINE]	–	–	–	–	–	–	–	–	–	IC50 [15]: 0.0053 µM
COc1ccc(NC(=O)CN2C(=O)S/C(=C\C(=O)N3N=C(c4ccc5ccccc5c4)CC3c3ccc(OC)cc3)C2=O)cc1 (configuration not stated)	–	–	–	–	–	–	–	–	–	growth at 10 µM [16]: 74.7%
COc1ccc(C2CC(c3ccc4ccccc4c3)=NN2C2SC(=O)N(CN3CCCCC3)C2=O)cc1 (configuration not stated)	–	–	–	–	–	–	–	–	–	growth at 10 µM [17]: 69.5%
O=C1NC(=O)C(N2N=C(c3ccc4ccccc4c3)CC2c2ccc(Cl)cc2)S1 (configuration not stated)	1.2	3.08	> 23.2	4.27	1	5.21	–	2.84	1.6	selectivity ratio [3]: 1; growth at 10 µM [17]: 74.9%
Cc1ccc(NC(=O)CN2C(=O)SC(N3N=C(c4ccc5ccccc5c4)CC3c3ccc(Cl)cc3)C2=O)cc1 (configuration not stated)	1.1	35.1	> 351	54.5	1.3	51	> 13.3	> 13.3	1.3	IC50 [14]: 5.43 µM; IC50 [15]: 2.53 µM
CC(=O)N1CCN(CN2C(=O)SC(N3N=C(c4ccc5ccccc5c4)CC3c3ccc(Cl)cc3)C2=O)CC1 (configuration not stated)	–	–	–	–	–	–	–	–	–	growth at 10 µM [18]: 76.4%
COc1ccc(C2CC(c3ccc4ccccc4c3)=NN2C(=O)/C=C2\SC(=O)NC2=O)cc1 (configuration not stated)	–	–	–	–	–	–	–	–	–	growth at 10 µM [19]: 78.7%
COc1ccc(C2CC(c3ccc4ccccc4c3)=NN2C2SC(=O)N(CN3CCN(Cc4ccccc4)CC3)C2=O)cc1 (configuration not stated)	–	57.8	21.5	13.7	1.1	> 24.8	6.6	> 6.6	1	selectivity ratio [20]: 1.6; growth at 10 µM [1]: 74.5%
CCN1CCN(CN2C(=O)SC(N3N=C(c4ccc5ccccc5c4)CC3c3ccc(Cl)cc3)C2=O)CC1 (configuration not stated)	1.4	4.01	> 16.8	4.01	1.1	4.38	2.37	> 2.37	2.1	–

— ChEMBL document CHEMBL2412956, “Synthesis and biological activity evaluation of 5-pyrazoline substituted 4-thiazolidinones” (Eur J Med Chem, 2013)
